Measured values taken from article PMC3744939 (ChemMedChem, 2012).
Structures can show the parent of a compound that is named as a salt. Where two headings read alike, the source gives them in different places.

Columns and labels:
[1] = biological target: T1, recombinant T. b. brucei CTPS (Trypanosoma brucei brucei, UniProt Q4GZ95); assay: CTPS enzyme assay; format: biochemical
T1 sequence (Q4GZ95 1-589): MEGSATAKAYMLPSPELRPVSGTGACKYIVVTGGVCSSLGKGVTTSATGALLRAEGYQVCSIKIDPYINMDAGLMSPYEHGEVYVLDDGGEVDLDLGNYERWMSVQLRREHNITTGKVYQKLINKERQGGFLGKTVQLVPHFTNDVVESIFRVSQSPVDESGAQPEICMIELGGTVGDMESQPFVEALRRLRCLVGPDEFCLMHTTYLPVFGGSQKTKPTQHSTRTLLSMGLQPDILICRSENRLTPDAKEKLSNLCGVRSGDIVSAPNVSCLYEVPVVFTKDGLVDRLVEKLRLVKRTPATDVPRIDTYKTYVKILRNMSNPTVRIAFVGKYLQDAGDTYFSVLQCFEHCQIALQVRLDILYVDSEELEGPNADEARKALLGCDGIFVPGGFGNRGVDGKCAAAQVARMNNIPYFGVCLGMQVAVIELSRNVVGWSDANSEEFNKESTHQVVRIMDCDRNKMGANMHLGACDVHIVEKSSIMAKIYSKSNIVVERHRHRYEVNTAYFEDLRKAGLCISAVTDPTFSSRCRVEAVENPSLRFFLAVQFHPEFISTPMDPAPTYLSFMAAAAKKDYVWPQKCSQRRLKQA
Outline: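 Recombinant T. b. brucei CTPS measured by coupled spectrophotometric assay with pyruvate kinase/lactate dehydrogenase. Enzyme pre-incubated with varied test-compound concentrations at room temperature, then added to reaction mix; A341 decrease monitored; IC50.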

[2] = tested on: HeLa cells; assay: In vitro toxicity assay for HeLa mammalian cells; format: cell-based, human; details: read-out: HeLa EC50
Outline: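 Alamar Blue assay on HeLa cells grown in DMEM with 10% FCS and 2 mM L-glutamine. Cells plated at 3 × 10^5 cells mL−1 and exposed to serially diluted test compound for 16 h before Alamar Blue addition. Fluorescence read at ex 544/em 590 nm; EC50 derived from the dose-response.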

[3] = tested on: bloodstream form T. b. brucei (strain 427); assay: In vitro toxicity assay for T. b. brucei; format: cell-based; details: for EC50: read-out: T. b. brucei EC50, strain 427, 48 h + 24 h Alamar Blue
[4] = biological target: T1, recombinant T. b. brucei CTPS; details: 3-Br versus 3-Cl (Acivicin); cited from earlier work
[5] = tested on: bloodstream form T. b. brucei (strain 427); details: 3-Br versus 3-Cl (Acivicin); cited from earlier work
[6] = tested on: HeLa cells; details: 3-Br versus 3-Cl (Acivicin); cited from earlier work
[7] = 16 hours incubation before Alamar Blue

SMILES	IC50 [1]	EC50 ([2]; Homo sapiens, HeLa, 16 h)	S.I. selectivity index (EC50 HeLa/EC50 T. b. brucei) [3]	further results
N[C@H](C(=O)O)[C@H]1CC(Cl)=NN1Cc1ccccc1 (relative stereo) [Compound 7a, (S*)-2-amino-2-((R*)-1-benzyl-3-chloro-4,5-dihydro-1H-pyrazol-5-yl)acetic acid hydrochloride]	> 500 µM	> 500 µM	–	–
N[C@H](C(=O)O)[C@@H]1CC(Cl)=NN1Cc1ccccc1 (relative stereo) [Compound 7b, (S*)-2-amino-2-((S*)-1-benzyl-3-chloro-4,5-dihydro-1H-pyrazol-5-yl)acetic acid hydrochloride]	> 500 µM	> 500 µM	–	–
CCN1N=C(Cl)C[C@@H]1[C@H](N)C(=O)O.Cl (relative stereo) [Compound 8a, (S*)-2-amino-2-((R*)-3-chloro-1-ethyl-4,5-dihydro-1H-pyrazol-5-yl)acetic acid hydrochloride]	0.1 ± 0.004 µM	> 500 µM	>5	increase of trypanocidal activity upon conversion into the methyl ester (times) ([3]; methyl ester versus free amino acid): about 9; inhibitory activity against CTPS, in words [1]: sub-micromolar inhibition; times more potent than Acivicin as a CTPS inhibitor ([1]; relative to Acivicin): about three times more potent
CCN1N=C(Cl)C[C@H]1[C@H](N)C(=O)O (relative stereo) [Compound 8b, (S*)-2-amino-2-((S*)-3-chloro-1-ethyl-4,5-dihydro-1H-pyrazol-5-yl)acetic acid hydrochloride]	> 500 µM	> 500 µM	–	–
COC(=O)[C@@H](N)[C@@H]1CC(Br)=NO1 [1-COOMe]	–	–	–	EC50 [3]: 2.1 ± 0.5 µM; EC50 [2, 7]: 12.5 ± 1.6 µM
Cl.NCCN1N=C(Cl)CC1C(N)C(=O)O (centres unmarked) [9a,b, 2-amino-2-(1-(2-aminoethyl)-3-chloro-4,5-dihydro-1H-pyrazol-5-yl)acetic acid monohydrochloride]	0.125 ± 0.002 µM	> 500 µM	–	inhibitory activity against CTPS, in words [1]: sub-micromolar inhibition; times more potent than Acivicin as a CTPS inhibitor ([1]; relative to Acivicin): about three times more potent
N[C@H](C(=O)O)[C@@H]1CC(Cl)=NO1 [Acivicin, reference compound]	–	16.3 µM	36	–
COC(=O)[C@@H](N)[C@@H]1CC(Cl)=NO1 [Acivicin-COOMe]	–	–	–	EC50 [3]: 22.4 ± 1.3 µM; EC50 [2, 7]: 41.9 ± 3.1 µM
N[C@H](C(=O)O)[C@@H]1CC(Br)=NO1 [Compound 1, Br-Acivicin]	–	–	–	increase of the inhibitory potency against CTPS [4]: three fold; EC50 [3]: 0.038 ± 0.013 µM; times more efficacious than Acivicin as an anti-trypanosomal agent ([3]; relative to Acivicin): 12; increase in the in vitro anti-trypanosomal activity [5]: twelve-fold; times more potent than Acivicin as a CTPS inhibitor ([1]; relative to Acivicin): 3; EC50 [2, 7]: 15.1 ± 1.2 µM; toxicity against mammalian cells [6]: unaffected
COC1=NO[C@H]([C@H](N)C(=O)O)C1 [Compound 2, (S)-2-amino-2-((S)-3-methoxy-4,5-dihydroisoxazol-5-yl)acetic acid]	> 500 µM	> 500 µM	>5	–
CN(C)C1=NO[C@H]([C@H](N)C(=O)O)C1 [Compound 3, (S)-2-amino-2-((S)-3-(dimethylamino)-4,5-dihydroisoxazol-5-yl)acetic acid]	> 500 µM	> 500 µM	>5	inhibitory activity against CTPS, in words [1]: complete loss of the inhibitory potency
O=C(O)CC1CC(Br)=NO1 (centres unmarked) [Compound 4, 2-(3-bromo-4,5-dihydroisoxazol-5-yl)acetic acid]	> 500 µM	> 500 µM	>5	inhibitory activity against CTPS, in words [1]: inactive
CC(C)(C)OC(=O)N[C@H](C(=O)O)[C@@H]1CC(Br)=NO1 [Compound 5]	–	–	–	EC50 [3]: 3.4 ± 0.4 µM; CTPS inhibitory potency relative to Br-Acivicin ([1]; relative to Br-Acivicin): twice more potent; EC50 [2, 7]: 4.6 ± 0.5 µM
O=C(N[C@H](C(=O)O)[C@@H]1CC(Br)=NO1)OCc1ccccc1 [Compound 6, (S)-(benzyloxycarbonylamino)-2-((S)-3-bromo-4,5-dihydro-isoxazol-5-yl)acetic acid]	1.74 ± 0.4 µM	410 ± 39 µM	–	times weaker than Acivicin as a CTPS inhibitor ([1]; relative to Acivicin): 5; times weaker than Br-Acivicin as a CTPS inhibitor ([1]; relative to Br-Acivicin): 17
